Results reported in ChEMBL document CHEMBL1122702, “Radiohalogen-labeled imaging agents. 3. Compounds for measurement of brain blood flow by emission tomography” (J Med Chem, 1984).

What was measured:
Assay type in all cases: ADME, organism-based
[1] = organism: Rattus norvegicus; experiment: Ratio of distribution of the [131I]-labeled compound at 5 min in rat brain over uptake in blood
Method in brief: (§1)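 Male Sprague-Dawley rats (200–300 g, fed ad libitum), ether-anesthetized, got a tail-vein bolus of 0.2 mL saline containing 10–20 μCi 131I compound and were decapitated at the stated time. Organs were weighed and gamma-counted against a serially diluted external standard. Organ/blood ratio was calculated from % dose per gram of organ. Animal numbers per time point were 1–4.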

[2] = organism: Rattus norvegicus; experiment: The uptake of the 131 I-labeled compound at 5 min was evaluated in rat liver as Percent of injected dose per gram in the organ; details: in vivo
Method in brief: (§2)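 Male Sprague-Dawley rats (200–300 g, free access to food and water), lightly ether-anesthetized and restrained, received a 0.2 mL saline tail-vein bolus of 10–20 μCi 131I-labeled compound. They were decapitated at the stated time, and organs were excised, weighed and gamma-counted. Percent injected dose was determined against a calibrated external standard made by serial dilution of the injectate. n = 1–4 rats.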

[3] = organism: Rattus norvegicus; experiment: Ratio of distribution of the [131I]-labeled compound at 5 min in rat kidney over uptake in blood; details: other tissue; method in brief: as §1
[4] = organism: Rattus norvegicus; experiment: Ratio of distribution of the [131I]-labeled compound at 30 min in rat lung over uptake in blood; details: other tissue, 0.5 h; method in brief: as §1
[5] = organism: Rattus norvegicus; experiment: The uptake of the 131 I-labeled compound at 30 min was evaluated in rat brain as Percent of injected dose in the total organ; details: in vivo, 0.5 h; method in brief: as §2
[6] = organism: Rattus norvegicus; experiment: Ratio of distribution of the [131I]-labeled compound at 30 min in rat liver over uptake in blood; details: other tissue, 0.5 h; method in brief: as §1
[7] = organism: Rattus norvegicus; experiment: The uptake of the 131 I-labeled compound at 30 min was evaluated in rat heart as Percent of injected dose per gram in the organ; details: in vivo, 0.5 h; method in brief: as §2
[8] = organism: Rattus norvegicus; experiment: The uptake of the 131 I-labeled compound at 5 min was evaluated in rat lung as Percent of injected dose per gram in the organ; details: in vivo; method in brief: as §2
[9] = organism: Rattus norvegicus; experiment: The uptake of the 131 I-labeled compound at 5 min was evaluated in rat kidney as Percent of injected dose per gram in the organ; details: in vivo; method in brief: as §2
[10] = organism: Rattus norvegicus; experiment: The uptake of the 131 I-labeled compound at 30 min was evaluated in rat blood as Percent of injected dose per gram in the organ; details: in vivo, 0.5 h; method in brief: as §2
[11] = organism: Rattus norvegicus; experiment: The uptake of the 131 I-labeled compound at 30 min was evaluated in rat heart as Percent of injected dose in the total organ; details: in vivo, 0.5 h; method in brief: as §2
[12] = organism: Rattus norvegicus; experiment: The uptake of the 131 I-labeled compound at 30 min was evaluated in rat kidney as Percent of injected dose in the total organ; details: in vivo, 0.5 h; method in brief: as §2
[13] = organism: Rattus norvegicus; experiment: The uptake of the 131 I-labeled compound at 5 min was evaluated in rat heart as Percent of injected dose per gram in the organ; details: in vivo; method in brief: as §2
[14] = organism: Rattus norvegicus; experiment: The uptake of the 131 I-labeled compound at 5 min was evaluated in rat liver as Percent of injected dose in the total organ; details: in vivo; method in brief: as §2
[15] = organism: Rattus norvegicus; experiment: Ratio of distribution of the [131I]-labeled compound at 30 min in rat kidney over uptake in blood; details: other tissue, 0.5 h; method in brief: as §1
[16] = organism: Rattus norvegicus; experiment: The uptake of the 131 I-labeled compound at 30 min was evaluated in rat brain as Percent of injected dose per gram in the organ; details: in vivo, 0.5 h; method in brief: as §2
[17] = organism: Rattus norvegicus; experiment: The uptake of the 131 I-labeled compound at 5 min was evaluated in rat blood as Percent of injected dose per gram in the organ; details: in vivo; method in brief: as §2
[18] = organism: Rattus norvegicus; experiment: Ratio of distribution of the [131I]-labeled compound at 30 min in rat brain over uptake in blood; details: 0.5 h; method in brief: as §1
[19] = organism: Rattus norvegicus; experiment: The uptake of the 131 I-labeled compound at 5 min was evaluated in rat kidney as Percent of injected dose in the total organ; details: in vivo; method in brief: as §2
[20] = organism: Rattus norvegicus; experiment: Ratio of distribution of the [131I]-labeled compound at 5 min in rat lung over uptake in blood; details: other tissue; method in brief: as §1
[21] = organism: Rattus norvegicus; experiment: The uptake of the 131 I-labeled compound at 5 min was evaluated in rat brain as Percent of injected dose in the total organ; details: in vivo; method in brief: as §2
[22] = organism: Rattus norvegicus; experiment: The uptake of the 131 I-labeled compound at 30 min was evaluated in rat liver as Percent of injected dose in the total organ; details: in vivo, 0.5 h; method in brief: as §2
[23] = organism: Rattus norvegicus; experiment: The uptake of the 131 I-labeled compound at 5 min was evaluated in rat heart as Percent of injected dose in the total organ; details: in vivo; method in brief: as §2
[24] = organism: Rattus norvegicus; experiment: The uptake of the 131 I-labeled compound at 30 min was evaluated in rat kidney as Percent of injected dose per gram in the organ; details: in vivo, 0.5 h; method in brief: as §2
[25] = organism: Rattus norvegicus; experiment: The uptake of the 131 I-labeled compound at 30 min was evaluated in rat liver as Percent of injected dose per gram in the organ; details: in vivo, 0.5 h; method in brief: as §2
[26] = organism: Rattus norvegicus; experiment: Ratio of distribution of the [131I]-labeled compound at 5 min in rat heart over uptake in blood; details: other tissue; method in brief: as §1
[27] = organism: Rattus norvegicus; experiment: The uptake of the 131 I-labeled compound at 5 min was evaluated in rat brain as Percent of injected dose per gram in the organ; details: in vivo; method in brief: as §2
[28] = organism: Rattus norvegicus; experiment: Ratio of distribution of the [131I]-labeled compound at 30 min in rat heart over uptake in blood; details: other tissue, 0.5 h; method in brief: as §1
[29] = organism: Rattus norvegicus; experiment: The uptake of the 131 I-labeled compound at 30 min was evaluated in rat lung as Percent of injected dose per gram in the organ; details: in vivo, 0.5 h; method in brief: as §2
[30] = organism: Rattus norvegicus; experiment: Ratio of distribution of the [131I]-labeled compound at 5 min in rat liver over uptake in blood; details: other tissue; method in brief: as §1

For CCCCCCCCCCCCNC(C)Cc1cc(OC)c(I)cc1OC (stereo not given), the Ratio [1] was 0.1, the Dose [2] was 1.2% and the Ratio [3] was 1.2. It also gave a Ratio [4] of 8.1, a Dose [5] of 0.046% and a Ratio [6] of 3.3. It also gave a Dose [7] of 0.19%, a Dose [8] of 6.1% and a Dose [9] of 0.58%. It also gave a Dose [10] of 0.16%, a Dose [11] of 0.27% and a Dose [12] of 0.69%. For the same molecule, the Dose [13] was 0.6%, the Dose [14] was 17% and the Ratio [15] was 1.4. For the same molecule, the Dose [16] was 0.022%, the Dose [17] was 0.48% and the Ratio [18] was 0.14. The Dose [19] was 1.8%, the Ratio [20] was 13 and the Dose [21] was 0.084%. The Dose [22] was 7.9%, the Dose [23] was 1% and the Dose [24] was 0.22%. For the same molecule, the Dose [25] was 0.53%, the Ratio [26] was 1.2 and the Dose [27] was 0.047%. For the same molecule, the Ratio [28] was 1.2, the Dose [29] was 1.3% and the Ratio [30] was 2.5.
